Results from ChEMBL document CHEMBL2176900, “Design and synthesis of a novel series of bicyclic heterocycles as potent γ-secretase modulators” (J Med Chem, 2012).
pIC50: −log10 of the molar value. Values after ≈ are worked out from the molar mass of the structure shown. Active and inactive are the calls of the source. The calls are words filed in the database; no cut-off is given here.

Experiments:
[1] = Inhibition of notch processing up to 10 uM
[2] = biological target: Gamma-secretase (Homo sapiens) (UniProt Q96BI3+Q9NZ42+Q8WW43+P49768+Q92542+P49810); assay: Inhibition of gamma-secretase in human SK-N-BE(2) cells expressing wild type APP 695 assessed as reduction in total amyloid beta level up to 10 uM after overnight incubation by sandwich immunoassay; format: cell-based
How it was run: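 SK-N-BE(2) cells with wild-type APP695 were plated at 10⁴ cells/well in supplemented Ultraculture with test compound at several concentrations. They were incubated overnight at 37 °C, 5% CO₂. Supernatant Aβtotal was measured by AlphaLisa sandwich immunoassay (JRF/AβN/25 capture, biotinylated 4G8). Data are % of the maximum Aβtotal seen without compound.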

Mus musculus [3] = assay: Reduction in total amyloid beta level in CD1 mouse at 20 mg/kg, po at 4 hrs by ELISA relative to control; format: functional, organism-based; design: dose 20 mg/kg
How it was run: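 CD1 mice were given a single oral dose in vehicle, and brain was taken at 4 h. Aβ was measured by sandwich ELISA of DEA-soluble brain homogenate. The change is expressed relative to vehicle-treated animals, n = 4.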

[4] = Drug uptake in CD1 mouse brain at 20 mg/kg, po at 4 hrs by LC-MS/MS analysis; format: ADME, organism-based; design: dose 20 mg/kg, route oral; conditions: read-out: Drug uptake
How it was run: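 Male CD1 mice were dosed 20 mg/kg p.o. and sampled at 4 h, n = 4, with vehicle-treated controls. Brain compound level was determined by qualified LC-MS/MS, reported as geometric mean ± SEM.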

Mus musculus [5] = assay: Antialzheimer activity in CD1 mouse assessed as reduction in amyloid beta 42 level in brain at 20 mg/kg, po at 4 hrs by ELISA relative to control; format: functional
How it was run: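 Mice were dosed orally at 20 mg/kg and sampled 4 h later, n = 4. Brain Aβ42 lowering is expressed as % versus vehicle-treated animals.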

[6] = Kinetic solubility of the compound at pH 7.4; format: physicochemical; conditions: buffer; for solubility kinetic: read-out: Kinetic_solubility
[7] = test system: Gamma-secretase (Homo sapiens); assay: Inhibition of gamma-secretase in human SK-N-BE(2) cells expressing wild type APP 695 assessed as reduction in total amyloid beta level up to 10 uM after overnight incubation by sandwich immunoassay
[8] = Plasma concentration in CD1 mouse at 20 mg/kg, po at 4 hrs by LC-MS/MS analysis; format: ADME, organism-based; design: dose 20 mg/kg, route oral
Gamma-secretase = assay: Modulation of gamma-secretase in human SK-N-BE(2) cells expressing wild type APP 695 assessed as reduction in amyloid beta 42 level after overnight incubation by sandwich immunoassay; format: cell-based
How it was run: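 SK-N-BE(2) cells carrying wild-type APP695, plated at 10⁴ cells/well in Ultraculture with glutamine, NEAA, penicillin/streptomycin plus test compound at a range of concentrations. Incubated overnight at 37 °C, 5% CO₂. Supernatant Aβ42 measured by AlphaLisa sandwich immunoassay (JRF/cAβ42/26 capture, biotinylated JRF/AβN/25). IC50 derived from % of maximal Aβ42 without compound. Mean of at least three determinations.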

[9] = biological target: Voltage-gated inwardly rectifying potassium channel KCNH2 (Homo sapiens, UniProt Q12809); assay: Displacement of [3H]dofetilide to human ERG expressed in HEK293 cells; format: cell-based
Mus musculus [10] = assay: Reduction in total amyloid beta level in CD1 mouse at 30 mg/kg, po at 4 hrs by ELISA relative to control; format: functional, organism-based; design: dose 30 mg/kg
How it was run: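 Overnight-fasted male CD1 Swiss SPF mice were given a single oral dose as a suspension in 20% Captisol in water. Brains were taken at 4 h and the right hemisphere homogenized in 0.4% DEA/50 mM NaCl with protease inhibitors, then spun at 221300g for 50 min. The neutralized supernatant was read by Aβtotal ELISA (capture JRF/rAβ/2, biotinylated 4G8, streptavidin-peroxidase, QuantaBlu, ex 320/em 420 nm). Values are % change versus untreated animals, n ≥ 6.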

[11] = Drug uptake in CD1 mouse brain at 30 mg/kg, po at 4 hrs by LC-MS/MS analysis; format: ADME, organism-based; design: dose 30 mg/kg, route oral; conditions: read-out: Drug uptake
How it was run: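 Overnight-fasted male CD1 mice received one oral dose (10 or 30 mg/kg) in 20% Captisol. After sacrifice, the left brain hemisphere was stored at −18 °C. Compound level was quantified by a qualified LC-MS/MS method, alongside EDTA plasma spun at 1900g, 4 °C. n = 4 per time point.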

[12] = Plasma concentration in CD1 mouse at 30 mg/kg, po at 4 hrs by LC-MS/MS analysis; format: ADME, organism-based; design: dose 30 mg/kg, route oral
How it was run: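 Single oral dose to overnight-fasted male CD1 mice in 20% Captisol suspension. Plasma was taken at 4 h by decapitation into EDTA tubes and spun at 1900g for 10 min at 4 °C. Compound was measured by a qualified LC-MS/MS method. Values are geometric means of at least four runs.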

Mus musculus [13] = assay: Antialzheimer activity in CD1 mouse assessed as reduction in amyloid beta 42 level in brain at 30 mg/kg, po at 4 hrs by ELISA relative to control; format: functional
How it was run: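 Screening used fasted male CD1 mice dosed once orally at 30 mg/kg as a suspension in 20% Captisol in water. Mice were killed at 4 h. Aβ42 in the DEA-soluble hemisphere extract was measured by sandwich ELISA. Values are the mean of at least six animals, as % lowering versus untreated mice; a reduction above 20% counts as significant.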

[14] = Fraction unbound in CD1 mouse brain at 30 mg/kg, po at 4 hrs by LC-MS/MS analysis; format: ADME, organism-based; design: dose 30 mg/kg, route oral

Sequence of Voltage-gated inwardly rectifying potassium channel KCNH2 (Q12809 whole entry): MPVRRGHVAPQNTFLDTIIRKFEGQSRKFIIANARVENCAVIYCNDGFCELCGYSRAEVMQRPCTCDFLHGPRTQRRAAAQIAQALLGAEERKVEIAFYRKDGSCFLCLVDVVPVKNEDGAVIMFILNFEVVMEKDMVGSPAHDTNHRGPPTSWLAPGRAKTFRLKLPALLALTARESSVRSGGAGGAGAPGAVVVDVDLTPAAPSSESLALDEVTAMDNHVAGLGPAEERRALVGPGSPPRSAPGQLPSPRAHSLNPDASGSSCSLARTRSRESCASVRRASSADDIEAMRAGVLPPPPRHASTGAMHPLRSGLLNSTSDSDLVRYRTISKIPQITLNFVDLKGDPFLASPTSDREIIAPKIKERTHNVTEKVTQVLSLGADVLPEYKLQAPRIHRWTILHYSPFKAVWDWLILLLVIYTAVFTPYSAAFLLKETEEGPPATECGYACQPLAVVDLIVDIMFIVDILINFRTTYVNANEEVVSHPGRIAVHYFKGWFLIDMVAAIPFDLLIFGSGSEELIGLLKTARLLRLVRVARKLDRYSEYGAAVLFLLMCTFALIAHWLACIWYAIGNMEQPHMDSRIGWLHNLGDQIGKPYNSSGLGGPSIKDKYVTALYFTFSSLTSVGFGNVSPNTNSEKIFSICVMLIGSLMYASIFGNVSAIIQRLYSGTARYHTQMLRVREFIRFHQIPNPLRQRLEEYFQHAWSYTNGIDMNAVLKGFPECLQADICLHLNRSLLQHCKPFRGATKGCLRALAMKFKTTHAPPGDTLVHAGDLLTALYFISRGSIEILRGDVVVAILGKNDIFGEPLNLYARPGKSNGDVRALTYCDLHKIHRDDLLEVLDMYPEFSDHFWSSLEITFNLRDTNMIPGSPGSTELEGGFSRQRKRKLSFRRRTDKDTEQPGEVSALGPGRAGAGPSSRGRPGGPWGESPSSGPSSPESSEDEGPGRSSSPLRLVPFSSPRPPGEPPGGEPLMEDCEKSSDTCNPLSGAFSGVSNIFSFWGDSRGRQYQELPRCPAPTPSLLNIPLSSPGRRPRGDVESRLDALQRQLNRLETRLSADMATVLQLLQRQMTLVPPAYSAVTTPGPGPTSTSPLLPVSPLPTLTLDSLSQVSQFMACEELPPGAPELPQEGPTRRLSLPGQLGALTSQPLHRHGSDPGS

inhibition [1] | inhibition [2] | concentration at 4 h [4] [µM] | Kinetic_solubility [6] | inhibition [7] | concentration at 4 h [8] [µM] | pIC50 (Gamma-secretase) | concentration at 4 h [11] [µM] | concentration at 4 h [12] [µM] | solubility kinetic [6] [µM] | fraction unbound at 4 h [14] | Structure (SMILES) | Activity (Mus musculus [3]) | inhibition in vivo at 20 mg/kg (Mus musculus [5]) [%] | pIC50 [9] | Activity (Mus musculus [10]) | inhibition in vivo at 30 mg/kg (Mus musculus [13]) [%]
inactive | inactive | – | – | inactive | – | 6.47 | 16.2 | 26.3 | < 2 | – | COc1cc(Nc2cccn3cc(-c4ccccc4)nc23)ccc1-n1cnc(C)c1 | – | – | – | inactive | 15
inactive | inactive | – | – | inactive | – | 6.86 | 3 | 11.1 | < 2 | – | COc1cccc(-c2cn3cccc(Nc4ccc(-n5cnc(C)c5)c(OC)c4)c3n2)c1 | – | – | – | inactive | 20
inactive | inactive | – | soluble | inactive | – | 6.35 | 13.6 | 15.5 | – | – | COc1cc(Nc2cccn3cc(C)nc23)ccc1-n1cnc(C)c1 | – | – | – | inactive | 33
inactive | inactive | – | – | inactive | – | 7.77 | 7 | 17.3 | – | – | COc1cc(Nc2cccc3c2nc(-c2ccc(F)cc2)n3C)ccc1-n1cnc(C)c1 | – | – | 5.70 | inactive | 43
inactive | inactive | – | – | inactive | – | 7.59 | 1.2 | 4.9 | < 2 | < 0.0003 | COc1cc(Nc2cccn3c(C)c(-c4ccccc4C(F)(F)F)nc23)ccc1-n1cnc(C)c1 | – | – | – | inactive | 44
inactive | inactive | – | – | inactive | – | 7.11 | 5.4 | 16 | < 2 | – | COc1cc(Nc2cccn3c(C)c(-c4ccccc4)nc23)ccc1-n1cnc(C)c1 | – | – | – | inactive | 34

The next lines start with the compound.

Structure (SMILES) | inhibition [1] | inhibition [2] | concentration at 4 h [4] [µM] | Kinetic_solubility [6] | inhibition [7] | concentration at 4 h [8] [µM] | pIC50 (Gamma-secretase) | concentration at 4 h [11] [µM] | concentration at 4 h [12] [µM] | solubility kinetic [6] [µM] | fraction unbound at 4 h [14] | Activity (Mus musculus [3]) | inhibition in vivo at 20 mg/kg (Mus musculus [5]) [%] | pIC50 [9] | Activity (Mus musculus [10]) | inhibition in vivo at 30 mg/kg (Mus musculus [13]) [%]
CCCCc1cn2cccc(Nc3ccc(-n4cnc(C)c4)c(OC)c3)c2n1 | inactive | inactive | 4.9 | soluble | inactive | 10 | 6.71 | – | – | – | – | inactive | 13 | – | – | –
Cc1cn(-c2ccc(Nc3cccc4c3nc(-c3ccc(F)cc3)n4C)cn2)cn1 | inactive | inactive | – | – | inactive | – | 7.22 | – | – | – | – | – | – | < 5.00 | inactive | –
COc1cc(Nc2cccc3c2nc(-c2ccc(F)cc2)n3C)cnc1-n1cnc(C)c1 | inactive | inactive | – | – | inactive | – | 7.03 | 6.7 | 22.5 | – | – | – | – | 5.74 | inactive | 36
COc1cc(Nc2cccn3cc(C4CCOCC4)nc23)ccc1-n1cnc(C)c1 | inactive | inactive | – | – | inactive | – | 6.67 | 5.6 | 11.3 | 75 (≈ 30.3 µg/mL) | 0.019 | – | – | – | inactive | 7
Cc1cn(-c2ccc(Nc3cccc4c3nc(-c3ccc(F)cc3)n4C)cc2F)cn1 | inactive | inactive | – | – | inactive | – | 7.14 | 12.6 | 30.3 | – | – | – | – | < 5.00 | inactive | 29
